In series [1] the test system is Human alphaherpesvirus 3. As to the kind of experiment: Antiviral activity against thymidine kinase expressing Varicella-Zoster virus Oka infected in HEL cells assessed as inhibition of plaque formation measured after 5 days post infection. The series is classed as functional, organism-based. Particulars: Human alphaherpesvirus 3, strain Oka vaccine, 120 h. A digest of the protocol:
(§1)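 Confluent HEL fibroblast monolayers in 96-well plates were inoculated with 20 PFU of VZV (Oka or TK– strain 07-1). After 2 h adsorption, the inoculum was removed and cultures were incubated with varying compound concentrations. Plaque formation was recorded at 5 days post-infection.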

Series [2] relates to Human alphaherpesvirus 3. As to the kind of experiment: Antiviral activity against thymidine kinase deficient Varicella-Zoster virus 07-1 infected in HEL cells assessed as inhibition of plaque formation measured after 5 days post infection. Type of series: functional, organism-based. Particulars: Human alphaherpesvirus 3, 07-1, HEL, 120 h. Summed up:
as §1

The next series relates to Human alphaherpesvirus 1. As to the kind of experiment: Antiviral activity against thymidine kinase-deficient ACV-resistant Herpes simplex virus 1 KOS infected in HEL cells assessed as […] measured after 2 to 3 days post infection. Type of series: functional, organism-based. Particulars: Human alphaherpesvirus 1, KOS. A digest of the protocol: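 Confluent HEL fibroblast monolayers in 96-well plates were inoculated with 100 CCID50 of HSV-1 (KOS or TK-deficient ACV-resistant KOS). After 2 h adsorption, the inoculum was removed and cells were incubated with varying compound concentrations. Virus-induced cytopathicity was recorded at 2-3 days post-infection.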

Series [3] is described as follows: Cytostatic activity against HEL cells after 3 days by Coulter counting method. Type of series: cell-based. Particulars: human. A digest of the protocol: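 HEL cells were seeded at 5 x 10^3 cells/well and left to proliferate for 24 h. Medium with graded compound concentrations was then added, followed by 3 days at 37 °C. Cells were counted with a Coulter counter. CC50, the concentration halving proliferation relative to untreated controls, was read from plots of cell number (% of control) versus concentration.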

A further series has as its system Human alphaherpesvirus 2. As to the kind of experiment: Antiviral activity against Herpes simplex virus 2 G infected in HEL cells assessed as […] measured after 2 to 3 days post infection. The series is classed as functional, organism-based. Particulars: Human alphaherpesvirus 2, strain G. A digest of the protocol:
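Confluent HEL fibroblast monolayers were infected with 100 CCID50 of virus, and the inoculum was removed after 2 h adsorption. Cells were then cultured with serial compound concentrations. Virus-induced cytopathicity was scored at 2-3 days (HSV) or 6-7 days (HCMV) post-infection.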

Series [4] in a line: Cytotoxicity against HEL cells assessed as alteration in cell morphology after 3 days by microscopic analysis. The series is classed as cell-based. Particulars: human. A digest of the protocol:
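Uninfected HEL cell cultures were exposed to graded compound concentrations. MCC is the lowest concentration producing a microscopically detectable alteration of cell morphology.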

Bounds are passed on as bounds.

By EC50 is commonly meant the concentration at which the effect is half-maximal. Usually CC50 stands for the concentration at which the toxic effect on the cells reaches its halfway point. Lower therefore signals greater toxicity to the cells. With `CC(C)OC(=O)[C@H](C)NP(=O)(CO[C@H]1C[C@@H](n2cnc3c(=O)[nH]c(N)nc32)C[C@@H]1O)N[C@@H](C)C(=O)OC(C)C`, the EC50 amounted to 35 µM in the series on Human alphaherpesvirus 3 [1], 29.8 µM in the series on Human alphaherpesvirus 3 [2], 35 µM in the series with Human alphaherpesvirus 1 and 85.5 µM in the series with Human alphaherpesvirus 2. In addition, the CC50 at 72 h in series [3] was above 175 µM. In series [4], the MCC at 72 h was above 175 µM.
On to `Nc1ncnc2c1ncn2[C@@H]1C[C@H](OCP(=O)(O)O)C[C@H]1O`, for which the EC50 in the series with Human alphaherpesvirus 3 [1] is above 303 µM; in the series with Human alphaherpesvirus 3 [2], above 303 µM; with Human alphaherpesvirus 1 it was 161 µM; with Human alphaherpesvirus 2, 132 µM. Also, in series [4], the MCC at 72 h is above 303 µM.
As to `Nc1ncnc2c1ncn2[C@@H]1C[C@H](OCP(=O)(O)O)[C@@H](O)C1`, the EC50 in the series with Human alphaherpesvirus 3 [1] was 258 µM; in the series on Human alphaherpesvirus 3 [2], 79 µM; with Human alphaherpesvirus 1, above 303 µM; with Human alphaherpesvirus 2, above 303 µM. In addition, in series [4], the MCC at 72 h was above 303 µM.
Regarding `Nc1nc2c(ncn2[C@@H]2C[C@H](OCP(=O)(O)O)[C@@H](O)C2)c(=O)[nH]1`, the EC50 with Human alphaherpesvirus 3 [1] worked out at 17.1 µM; in the series with Human alphaherpesvirus 3 [2] it was 8.38 µM; in the series with Human alphaherpesvirus 1, 14.1 µM; with Human alphaherpesvirus 2, 33.9 µM. Also, the cytotoxic concentration (CC50) at 72 h in series [3] is above 289 µM. Moreover, in series [4], the MCC at 72 h was above 289 µM.
`O=c1[nH]c(=O)n([C@H]2C[C@H](O)[C@@H](CO)O2)cc1/C=C/Br` [BRIVUDINE]: the EC50 with Human alphaherpesvirus 3 [1] was 0.021 µM; with Human alphaherpesvirus 3 [2], 3.39 µM; in the series on Human alphaherpesvirus 1, above 30 µM; in the series with Human alphaherpesvirus 2 it was above 30 µM. Also, the CC50 at 72 h in series [3] was above 300 µM. The MCC at 72 h in series [4] is above 300 µM.
On to `Nc1nc2c(ncn2COC(CO)CO)c(=O)[nH]1` [GANCICLOVIR], for which the EC50 was 3.91 µM with Human alphaherpesvirus 1 and 0.019 µM in the series with Human alphaherpesvirus 2. In series [3], this molecule displayed a CC50 at 72 h above 391 µM. Further, the MCC at 72 h in series [4] is above 391 µM.
For the molecule `CC(C)OC(=O)[C@H](C)NP(=O)(CO[C@@H]1C[C@@H](O)[C@H](n2cnc3c(=O)[nH]c(N)nc32)C1)N[C@@H](C)C(=O)OC(C)C`, the EC50 in the series with Human alphaherpesvirus 3 [1] is 66.6 µM; with Human alphaherpesvirus 3 [2], above 175 µM; with Human alphaherpesvirus 1, above 175 µM; in the series with Human alphaherpesvirus 2 it was above 175 µM. This molecule yielded a CC50 at 72 h in series [3] above 175 µM. The MCC at 72 h in series [4] is above 175 µM.
Turning to `Cc1cn([C@@H]2C[C@H](OCP(=O)(O)O)[C@@H](O)C2)c(=O)[nH]c1=O`, the EC50 in the series on Human alphaherpesvirus 3 [1] came to 23.1 µM; in the series with Human alphaherpesvirus 3 [2] it was 5.73 µM; in the series with Human alphaherpesvirus 1, 9.89 µM; with Human alphaherpesvirus 2, 92.3 µM. This molecule also yielded a CC50 at 72 h in series [3] of 69.4 µM. Also, the MCC at 72 h in series [4] was above 247 µM.
Consider `Nc1ccn([C@@H]2C[C@H](OCP(=O)(O)O)[C@@H](O)C2)c(=O)n1`, for which the EC50 in the series on Human alphaherpesvirus 3 [1], in the series with Human alphaherpesvirus 3 [2], in the series with Human alphaherpesvirus 1 and in the series on Human alphaherpesvirus 2 was above 327 µM throughout. Besides, the MCC at 72 h in series [4] was above 327 µM.
As for `Cc1cn([C@@H]2C[C@H](OCP(=O)(O)O)C[C@H]2O)c(=O)[nH]c1=O`, the EC50 in the series on Human alphaherpesvirus 3 [1], in the series with Human alphaherpesvirus 3 [2], with Human alphaherpesvirus 1 and in the series on Human alphaherpesvirus 2 was above 247 µM in each case. In series [4], the MCC at 72 h was above 247 µM.
`Nc1nc2c(ncn2COCCO)c(=O)[nH]1` [ACYCLOVIR]: the EC50 in the series with Human alphaherpesvirus 3 [1] is 3.37 µM; with Human alphaherpesvirus 3 [2], 14.1 µM; with Human alphaherpesvirus 1, above 88 µM; in the series with Human alphaherpesvirus 2, 0.29 µM. The molecule further yielded a CC50 at 72 h in series [3] above 444 µM. Also, the MCC at 72 h in series [4] is above 444 µM.
As to `Nc1ccn(C[C@@H](CO)OCP(=O)(O)O)c(=O)n1` [CIDOFOVIR], the CC50 at 72 h in series [3] is above 358 µM. The EC50 with Human alphaherpesvirus 2 stood at 2.27 µM. The MCC at 72 h in series [4] is above 358 µM.
Consider `Nc1nc2c(ncn2[C@@H]2C[C@H](OCP(=O)(O)O)C[C@H]2O)c(=O)[nH]1`, for which the EC50 amounted to 5.35 µM in the series on Human alphaherpesvirus 3 [1], 8.83 µM with Human alphaherpesvirus 3 [2], 99 µM in the series with Human alphaherpesvirus 1 and 57.9 µM with Human alphaherpesvirus 2. The molecule also registered a CC50 at 72 h in series [3] above 289 µM. Further, the MCC at 72 h in series [4] was above 289 µM.
Take `Nc1ccn([C@@H]2C[C@H](OCP(=O)(O)O)C[C@H]2O)c(=O)n1`: the EC50 with Human alphaherpesvirus 3 [1], in the series on Human alphaherpesvirus 3 [2], in the series with Human alphaherpesvirus 1 and in the series on Human alphaherpesvirus 2 was above 327 µM throughout. Moreover, the MCC at 72 h in series [4] is above 327 µM.

The record behind these values is ChEMBL document CHEMBL4229353, “Synthesis and antiviral evaluation of cyclopentyl nucleoside phosphonates” (Eur J Med Chem, 2018).
